Measurements reported in ChEMBL document CHEMBL2151019, “Potent and selective inhibitors of PI3Kδ: obtaining isoform selectivity from the affinity pocket and tryptophan shelf” (Bioorg Med Chem Lett, 2012).
pIC50: −log10 of the molar value.

How the values were obtained:
[1] = Oral bioavailability in CD1 mouse at 5 mg/kg; type: ADME, organism-based; conditions: in vivo
How it was run: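 Female CD-1 mice received an IV dose of 1 mg/kg in 5% DMSO/5% Cremophor and an oral dose of 5 mg/kg as an MCT suspension (0.5% methylcellulose/0.2% Tween-80). Plasma exposure was compared between the two routes.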

[2] = Half life in CD1 mouse at 5 mg/kg, po; type: ADME, organism-based; design: dose 5 mg/kg, route oral; conditions: in vivo
How it was run: (§1)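 Female CD-1 mice were given a 5 mg/kg oral dose as an MCT suspension (0.5% methylcellulose/0.2% Tween-80). Cmax, AUC and half-life came from the plasma concentration–time profiles.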

[3] = Oral bioavailability in Sprague-Dawley rat at 5 mg/kg; type: ADME, organism-based; conditions: in vivo
How it was run: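 Male Sprague–Dawley rats received an IV dose of 1 mg/kg in 5% DMSO/5% Cremophor and an oral dose of 5 mg/kg as an MCT suspension (0.5% methylcellulose/0.2% Tween-80). Plasma exposure was compared between the two routes.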

[4] = AUC in Sprague-Dawley rat at 30 mg/kg, po; type: ADME, organism-based; design: dose 30 mg/kg, route oral; conditions: plasma
How it was run: (§2)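 Oral dosing in male Sprague–Dawley rats used an MCT suspension (0.5% methylcellulose/0.2% Tween-80). Cmax, AUC and terminal half-life were taken from plasma concentration–time curves.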

[5] = AUC in BALB/c mouse at 40 mg/kg, po; type: ADME, organism-based; design: dose 40 mg/kg, route oral; conditions: plasma
How it was run: (§3)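 Female Balb/c mice received the compound orally as a suspension in 0.5% methylcellulose/0.2% Tween-80 (MCT). Plasma concentration–time profiles were used to derive Cmax, AUC and terminal half-life.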

[6] = Half life in BALB/c mouse at 40 mg/kg, po; type: ADME, organism-based; design: dose 40 mg/kg, route oral; conditions: in vivo; how it was run: as §3
[7] = AUC in CD1 mouse at 5 mg/kg, po; type: ADME, organism-based; design: dose 5 mg/kg, route oral; conditions: plasma; how it was run: as §1
[8] = Half life in BALB/c mouse at 20 mg/kg, po; type: ADME, organism-based; design: dose 20 mg/kg, route oral; conditions: in vivo; how it was run: as §3
[9] = Half life in Sprague-Dawley rat at 30 mg/kg, po; type: ADME, organism-based; design: dose 30 mg/kg, route oral; conditions: in vivo; how it was run: as §2
[10] = Cmax in Sprague-Dawley rat at 10 mg/kg, po; type: ADME, organism-based; design: dose 10 mg/kg, route oral; conditions: in vivo; how it was run: as §2
[11] = Volume of distribution at steady state in CD1 mouse at 1 mg/kg, iv; type: ADME, organism-based; design: dose 1 mg/kg, route intravenous; conditions: in vivo, read-out: Vdss
How it was run: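 Single IV dose of 1 mg/kg in 5% DMSO/5% Cremophor to female CD-1 mice. Pharmacokinetic parameters were taken from plasma concentrations over time.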

[12] = Half life in Sprague-Dawley rat at 10 mg/kg, po; type: ADME, organism-based; design: dose 10 mg/kg, route oral; conditions: in vivo; how it was run: as §2
[13] = AUC in Sprague-Dawley rat at 5 mg/kg, po; type: ADME, organism-based; design: dose 5 mg/kg, route oral; conditions: plasma; how it was run: as §2
[14] = AUC in Sprague-Dawley rat at 10 mg/kg, po; type: ADME, organism-based; design: dose 10 mg/kg, route oral; conditions: plasma; how it was run: as §2
[15] = Cmax in CD1 mouse at 5 mg/kg, po; type: ADME, organism-based; design: dose 5 mg/kg, route oral; conditions: in vivo; how it was run: as §1
[16] = Clearance in CD1 mouse at 1 mg/kg, iv; type: ADME, organism-based; design: dose 1 mg/kg, route intravenous; conditions: in vivo
[17] = Cmax in BALB/c mouse at 40 mg/kg, po; type: ADME, organism-based; design: dose 40 mg/kg, route oral; conditions: in vivo; how it was run: as §3
[18] = Clearance in Sprague-Dawley rat at 1 mg/kg, iv; type: ADME, organism-based; design: dose 1 mg/kg, route intravenous; conditions: in vivo
How it was run: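 Male Sprague–Dawley rats received 1 mg/kg intravenously in 5% DMSO/5% Cremophor. In vivo clearance was derived from plasma concentrations over time.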

[19] = Cmax in BALB/c mouse at 20 mg/kg, po; type: ADME, organism-based; design: dose 20 mg/kg, route oral; conditions: in vivo; how it was run: as §3
[20] = AUC in BALB/c mouse at 20 mg/kg, po; type: ADME, organism-based; design: dose 20 mg/kg, route oral; conditions: plasma; how it was run: as §3
[21] = Cmax in Sprague-Dawley rat at 30 mg/kg, po; type: ADME, organism-based; design: dose 30 mg/kg, route oral; conditions: in vivo; how it was run: as §2
[22] = Volume of distribution at steady state in Sprague-Dawley rat at 1 mg/kg, iv; type: ADME, organism-based; design: dose 1 mg/kg, route intravenous; conditions: in vivo, read-out: Vdss
How it was run: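 Male Sprague–Dawley rats were given 1 mg/kg IV in 5% DMSO/5% Cremophor. Pharmacokinetic parameters were taken from plasma concentrations over time.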

[23] = Half life in Sprague-Dawley rat at 5 mg/kg, po; type: ADME, organism-based; design: dose 5 mg/kg, route oral; conditions: in vivo; how it was run: as §2
[24] = Cmax in Sprague-Dawley rat at 5 mg/kg, po; type: ADME, organism-based; design: dose 5 mg/kg, route oral; conditions: in vivo; how it was run: as §2
[25] = Selectivity ratio of IC50 for PI3Kbeta to IC50 for PI3Kdelta
How it was run: (§4)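 Ratios of biochemical IC50 values, each against the PI3Kδ IC50. Both IC50s come from the fluorescence polarization assay monitoring PIP2-to-PIP3 conversion by each Class I isoform.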

[26] = Selectivity ratio of IC50 for PI3Kgamma to IC50 for PI3Kdelta; how it was run: as §4
[27] = Selectivity ratio of IC50 for PI3Kalpha to IC50 for PI3Kdelta; how it was run: as §4
[28] = target: T1, Phosphatidylinositol 4,5-bisphosphate 3-kinase catalytic subunit delta isoform (Homo sapiens, UniProt O00329); assay: Inhibition of PI3Kdelta-mediated AKT phosphorylation in B cells in presence of human serum; type: cell-based
T1 sequence (O00329 whole entry): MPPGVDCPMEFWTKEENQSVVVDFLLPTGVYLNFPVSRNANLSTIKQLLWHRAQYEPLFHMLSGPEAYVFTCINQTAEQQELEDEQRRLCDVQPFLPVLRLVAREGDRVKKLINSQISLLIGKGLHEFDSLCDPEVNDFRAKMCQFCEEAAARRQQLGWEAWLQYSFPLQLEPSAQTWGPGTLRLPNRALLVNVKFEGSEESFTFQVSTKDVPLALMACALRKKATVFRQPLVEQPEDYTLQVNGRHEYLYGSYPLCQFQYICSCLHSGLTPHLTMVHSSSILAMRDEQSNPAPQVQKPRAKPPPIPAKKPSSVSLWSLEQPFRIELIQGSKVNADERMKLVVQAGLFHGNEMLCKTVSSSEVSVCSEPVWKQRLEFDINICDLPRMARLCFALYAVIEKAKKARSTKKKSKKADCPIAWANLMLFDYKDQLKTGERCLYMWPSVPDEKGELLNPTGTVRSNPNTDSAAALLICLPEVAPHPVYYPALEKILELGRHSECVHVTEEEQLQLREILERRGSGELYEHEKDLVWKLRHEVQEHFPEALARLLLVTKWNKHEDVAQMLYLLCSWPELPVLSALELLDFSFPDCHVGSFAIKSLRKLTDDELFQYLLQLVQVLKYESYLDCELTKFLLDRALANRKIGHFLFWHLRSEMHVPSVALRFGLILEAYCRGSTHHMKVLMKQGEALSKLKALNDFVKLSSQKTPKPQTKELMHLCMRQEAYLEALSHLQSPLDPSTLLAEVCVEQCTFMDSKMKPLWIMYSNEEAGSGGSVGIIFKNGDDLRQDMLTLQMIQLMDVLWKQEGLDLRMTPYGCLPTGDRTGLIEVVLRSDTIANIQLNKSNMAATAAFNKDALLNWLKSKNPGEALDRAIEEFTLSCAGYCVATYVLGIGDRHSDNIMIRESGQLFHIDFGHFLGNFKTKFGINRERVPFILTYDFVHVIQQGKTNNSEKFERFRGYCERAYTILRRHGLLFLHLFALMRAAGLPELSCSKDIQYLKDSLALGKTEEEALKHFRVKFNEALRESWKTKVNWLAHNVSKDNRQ
How it was run: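 Cellular assay in the PI3Kδ-dependent B-cell cancer line Ri-1. Downstream pAKT measured with human serum added (serum-shifted); IC50 determined.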

[29] = target: T1, Phosphatidylinositol 4,5-bisphosphate 3-kinase catalytic subunit delta isoform; assay: Inhibition of PI3K p110delta using PIP2 as substrate assessed as PIP3 formation by fluorescence polarization assay
How it was run: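 Biochemical fluorescence polarization assay following conversion of PIP2 to PIP3 by PI3Kδ; IC50 determined.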

## CC(C)(O)C1CCN(Cc2ccc3nc(-c4c(F)ccc5[nH]ccc45)nc(N4CCOCC4)c3n2)CC1
[1]
  bioavailability: 80%
[2]
  half-life: 2.6 h
[3]
  bioavailability: 90%
[4]
  AUC: 46 µM·h
[5]
  AUC: 63 µM·h
[6]
  half-life: 5 h
[7]
  AUC: 2.5 µM·h
[8]
  half-life: 2.9 h
[9]
  half-life: 4.8 h
[10]
  Cmax: 1200 nM
[11]
  Vd: 4.9 L/kg
[12]
  half-life: 3.8 h
[13]
  AUC: 2.6 µM·h
[14]
  AUC: 11 µM·h
[15]
  Cmax: 900 nM
[16]
  clearance: 53 mL/min/kg
[17]
  Cmax: 14000 nM
[18]
  clearance: 59 mL/min/kg
[19]
  Cmax: 3900 nM
[20]
  AUC: 13 µM·h
[21]
  Cmax: 4700 nM
[22]
  Vd: 8.8 L/kg
[23]
  half-life: 2.6 h
[24]
  Cmax: 500 nM

## CC(C)(O)C1CCN(Cc2nc3c(N4CCOCC4)nc(-c4c(F)ccc5[nH]ccc45)nc3[nH]2)CC1
[25]
  Ratio IC50: 140
[26]
  Ratio IC50: 1500
[27]
  Ratio IC50: 330

## CC(C)(O)C1CCN(Cc2ccc3nc(-c4cnc(N)nc4)nc(N4CCOCC4)c3n2)CC1
[25]
  Ratio IC50: 73
[28]
  pIC50: 6.84
[26]
  Ratio IC50: 43
[29]
  pIC50: 8.59
[27]
  Ratio IC50: 5.4

## OCc1ccc2nc(-c3c(F)ccc4[nH]ccc34)nc(N3CCOCC3)c2n1
[25]
  Ratio IC50: 3.7
[28]
  pIC50: 6.84
[26]
  Ratio IC50: 38
[29]
  pIC50: 7.57
[27]
  Ratio IC50: 14

## CC(C)(O)C1CCN(Cc2ccc3nc(-c4cccc5[nH]ccc45)nc(N4CCOCC4)c3n2)CC1
[25]
  Ratio IC50: 210
[28]
  pIC50: 7.26
[26]
  Ratio IC50: 610
[27]
  Ratio IC50: 370

## CC(C)(O)C1CCN(Cc2ccc3nc(-c4cccc5[nH]ncc45)nc(N4CCOCC4)c3n2)CC1
[25]
  Ratio IC50: 78
[28]
  pIC50: 6.32
[26]
  Ratio IC50: 260
[27]
  Ratio IC50: 22

## CC(C)(O)C1CCN(Cc2nc3nc(-c4c(F)ccc5[nH]ccc45)nc(N4CCOCC4)c3[nH]2)CC1
[29]
  pIC50: 8.72

## Fc1ccc2[nH]ccc2c1-c1nc(N2CCOCC2)c2nc(CN3CCOCC3)ccc2n1
[25]
  Ratio IC50: 13
[28]
  pIC50: 7.17
[26]
  Ratio IC50: 120
[29]
  pIC50: 7.92
[27]
  Ratio IC50: 58

## CC(C)(O)C1CCN(Cc2nc3c(N4CCOCC4)nc(-c4c(F)ccc5[nH]ccc45)nc3s2)CC1
[25]
  Ratio IC50: 200
[26]
  Ratio IC50: 1400
[29]
  pIC50: 9.22
[27]
  Ratio IC50: 220

## CC(C)(O)C1CCN(Cc2cc3nc(-c4c(F)ccc5[nH]ccc45)nc(N4CCOCC4)c3s2)CC1
[25]
  Ratio IC50: 110
[26]
  Ratio IC50: 910
[29]
  pIC50: 8.40
[27]
  Ratio IC50: 170
